ChEMBL document CHEMBL1147968, “Novel lbeta-methylcarbapenems having cyclic sulfonamide moieties: synthesis and evaluation of in vitro antibacterial activity” (2007)
≈ marks a conversion by molar mass, not a printed value.

Key:
Format in all cases: functional
[1] = test system: Staphylococcus aureus; assay: Antibacterial activity against Staphylococcus aureus 1218 after 18 to 24 hrs by agar dilution method
Method in brief: (§1)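 MICs were determined by agar dilution on test agar. An overnight tryptosoy broth culture was diluted in the same broth to about 10⁶ cells/mL and spotted with an inoculating device onto agar containing serial twofold dilutions of compound. Plates were incubated at 37 °C for 18–20 h, and the MIC was the lowest concentration with no visible growth.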

[2] = test system: Staphylococcus; assay: Antibacterial activity against coagulase negative Staphylococcus after 18 to 24 hrs by agar dilution method
Method in brief: (§2)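 Agar dilution on test agar holding serial twofold dilutions of compound. Overnight tryptosoy broth cultures were diluted in the same broth to about 10⁶ cells/mL and spotted with an inoculating device. Plates were incubated at 37 °C for 18–20 h.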

[3] = test system: Enterococcus faecalis; assay: Antibacterial activity against Enterococcus faecalis 2347 after 18 to 24 hrs by agar dilution method; method in brief: as §1
[4] = test system: Streptococcus pyogenes; assay: Antibacterial activity against Streptococcus pyogenes 9889 after 18 to 24 hrs by agar dilution method; method in brief: as §2
[5] = test system: Streptococcus agalactiae; assay: Antibacterial activity against Streptococcus agalactiae 32 after 18 to 24 hrs by agar dilution method; method in brief: as §1
[6] = test system: Streptococcus pneumoniae; assay: Antibacterial activity against Streptococcus pneumoniae 0025 after 18 to 24 hrs by agar dilution method; method in brief: as §1
[7] = test system: Haemophilus influenzae; assay: Antibacterial activity against Haemophilus influenzae 1210 after 18 to 24 hrs by agar dilution method; method in brief: as §1
[8] = test system: Escherichia coli; assay: Antibacterial activity against Escherichia coli 04 after 18 to 24 hrs by agar dilution method; method in brief: as §1
[9] = test system: Klebsiella pneumoniae; assay: Antibacterial activity against Klebsiella pneumoniae 523 after 18 to 24 hrs by agar dilution method; method in brief: as §1
[10] = test system: Citrobacter freundii; assay: Antibacterial activity against Citrobacter freundii 323 after 18 to 24 hrs by agar dilution method; method in brief: as §1
[11] = test system: Enterobacter cloacae; assay: Antibacterial activity against Enterobacter cloacae 34 after 18 to 24 hrs by agar dilution method; method in brief: as §1
[12] = test system: Serratia marcescens; assay: Antibacterial activity against Serratia marcescens 3349 after 18 to 24 hrs by agar dilution method; method in brief: as §1
[13] = test system: Acinetobacter baumannii; assay: Antibacterial activity against Acinetobacter baumannii 2289 after 18 to 24 hrs by agar dilution method; method in brief: as §1
[14] = test system: Pseudomonas aeruginosa; assay: Antibacterial activity against Pseudomonas aeruginosa 5455 after 18 to 24 hrs by agar dilution method; method in brief: as §1

MIC [1]: 3.12 µg/mL (≈ 5.81 µM) | MIC [2]: 0.098 µg/mL (≈ 0.183 µM) | MIC [3]: 3.12 µg/mL (≈ 5.81 µM) | MIC [4]: 0.02 µg/mL (≈ 0.0373 µM) | MIC [5]: 0.02 µg/mL (≈ 0.0373 µM) | MIC [6]: 0.025 µg/mL (≈ 0.0466 µM) | MIC [7]: 12.5 µg/mL (≈ 23.3 µM) | MIC [8]: 0.195 µg/mL (≈ 0.363 µM) | MIC [9]: 0.781 µg/mL (≈ 1.46 µM) | MIC [10]: 0.781 µg/mL (≈ 1.46 µM) | MIC [11]: 0.781 µg/mL (≈ 1.46 µM) | MIC [12]: 6.25 µg/mL (≈ 11.6 µM) | MIC [13]: 50 µg/mL (≈ 93.2 µM) | MIC [14]: 100 µg/mL (≈ 186 µM)
SMILES: C[C@@H](O)C1C(=O)N2C(C(=O)O)=C(S[C@@H]3CN[C@H](CN4CCN(Cc5ccccc5)S4(=O)=O)C3)[C@H](C)C12 (some centres undefined)
